Source: ChEMBL document CHEMBL5724801, “EUbOPEN Chemogenomics Library - Multiplex” (2024)
Values joined by “and” are separate entries in the source; they are usually repeats but may differ in a detail not shown here. Equal values may be shown once.

Test system: U2OS
Assay: Multiplex assay against U2OS
Assay type: toxicity, cell-based
Conditions: human
In short: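 On a CQ1 microscope at 37°C and 5% CO2, live cells were imaged after compound addition. They had been stained at seeding with Hoechst33342, BioTracker Green Microtubule Cytoskeleton Dye, MitoTracker Red and Annexin V Alexa Fluor 680. CellPathfinder machine-learning gating assigned cells to Hoechst high-intensity objects or normal cells, normal cells to healthy, pyknosed or fragmented nuclei, and pyknosed cells to mitotic or apoptotic. Tubulin, mitochondrial-mass and membrane-permeability phenotypes are per cents of healthy-nucleus cells.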

[1] = 12 h, 1 µM, compound concentration 1 uM
[2] = 12 h, 10 µM, compound concentration 10 uM
[3] = 24 h, 1 µM, compound concentration 1 uM
[4] = 24 h, 10 µM, compound concentration 10 uM
[5] = 48 h, 1 µM, compound concentration 1 uM
[6] = 48 h, 10 µM, compound concentration 10 uM

Compound: COCCNc1nc2ccc(C#CC3(O)CCCCC3)cc2n1-c1ccnc(N)n1
- Population Apoptotic (%) [1]: 53.85% and 25%
- Population Fragmented Nuclei (%) [1]: 1.38% and 4.59%
- Population Healthy Nuclei (%) [1]: 91.46% and 77.06%
- Population Hoechst High Intensity Objects (%) [1]: 0%
- Population Membrane Permeable-Phenotype (%) [1]: 0.9% and 4.76%
- Population Mitochondria Different-Phenotype (%) [1]: 0% and 4.76%
- Population Mitotic Cells (%) [1]: 46.15% and 75%
- Population Normal (%) [1]: 100%
- Population Pyknosed Nuclei (%) [1]: 7.16% and 18.35%
- Population Tubulin-Different-Phenotype (%) [1]: 0.6% and 0%
- Population Apoptotic (%) [2]: 38.46% and 41.03%
- Population Fragmented Nuclei (%) [2]: 1.89% and 3.8%
- Population Healthy Nuclei (%) [2]: 82.78% and 75%
- Population Hoechst High Intensity Objects (%) [2]: 0%
- Population Membrane Permeable-Phenotype (%) [2]: 8.26% and 7.25%
- Population Mitotic Cells (%) [2]: 61.54% and 58.97%
- Population Normal (%) [2]: 100%
- Population Pyknosed Nuclei (%) [2]: 15.33% and 21.2%
- Population Tubulin-Different-Phenotype (%) [2]: 15.38% and 10.87%
- Total Cell Count [2]: 424 and 184
- Population Apoptotic (%) [3]: 34.62% and 40%
- Population Fragmented Nuclei (%) [3]: 0.86% and 3.12%
- Population Healthy Nuclei (%) [3]: 87.96% and 85.16%
- Population Hoechst High Intensity Objects (%) [3]: 0%
- Population Membrane Permeable-Phenotype (%) [3]: 0.49% and 4.59%
- Population Mitochondria Different-Phenotype (%) [3]: 0.24% and 2.75%
- Population Mitotic Cells (%) [3]: 65.38% and 60%
- Population Normal (%) [3]: 100%
- Population Pyknosed Nuclei (%) [3]: 11.18% and 11.72%
- Population Tubulin-Different-Phenotype (%) [3]: 0.73% and 0%
- Population Apoptotic (%) [4]: 27.97% and 41.07%
- Population Fragmented Nuclei (%) [4]: 1.32% and 3.03%
- Population Healthy Nuclei (%) [4]: 76.5% and 68.69%
- Population Hoechst High Intensity Objects (%) [4]: 0%
- Population Membrane Permeable-Phenotype (%) [4]: 2.7% and 6.62%
- Population Mitotic Cells (%) [4]: 72.03% and 58.93%
- Population Normal (%) [4]: 100%
- Population Pyknosed Nuclei (%) [4]: 22.18% and 28.28%
- Population Tubulin-Different-Phenotype (%) [4]: 15.72% and 8.82%
- Total Cell Count [4]: 532 and 198
- Population Apoptotic (%) [5]: 38.1% and 52%
- Population Fragmented Nuclei (%) [5]: 2.24% and 2.58%
- Population Healthy Nuclei (%) [5]: 88.37% and 84.54%
- Population Hoechst High Intensity Objects (%) [5]: 0%
- Population Membrane Permeable-Phenotype (%) [5]: 0.63% and 0.61%
- Population Mitochondria Different-Phenotype (%) [5]: 0% and 2.44%
- Population Mitotic Cells (%) [5]: 61.9% and 48%
- Population Normal (%) [5]: 100%
- Population Pyknosed Nuclei (%) [5]: 9.4% and 12.89%
- Population Tubulin-Different-Phenotype (%) [5]: 1.14% and 1.22%
- Population Apoptotic (%) [6]: 45.97% and 47.78%
- Population Fragmented Nuclei (%) [6]: 2.08% and 1.2%
- Population Healthy Nuclei (%) [6]: 81.79% and 62.65%
- Population Hoechst High Intensity Objects (%) [6]: 0%
- Population Membrane Permeable-Phenotype (%) [6]: 2.38% and 2.56%
- Population Mitotic Cells (%) [6]: 54.03% and 52.22%
- Population Normal (%) [6]: 100%
- Population Pyknosed Nuclei (%) [6]: 16.12% and 36.14%
- Population Tubulin-Different-Phenotype (%) [6]: 13.35% and 7.69%

Compound: CC(C)C[C@H](NC(=O)c1cc2ccccc2s1)C(=O)N1CCN(C(=O)[C@H](CO)NS(=O)(=O)c2ccc(Cl)cc2Cl)CC1
- Population Apoptotic (%) [1]: 71.76% and 81.82%
- Population Fragmented Nuclei (%) [1]: 5.1% and 6.74%
- Population Healthy Nuclei (%) [1]: 61.48% and 56.18%
- Population Hoechst High Intensity Objects (%) [1]: 0%
- Population Membrane Permeable-Phenotype (%) [1]: 5.39% and 4%
- Population Mitotic Cells (%) [1]: 28.24% and 18.18%
- Population Normal (%) [1]: 100%
- Population Pyknosed Nuclei (%) [1]: 33.42% and 37.08%
- Population Tubulin-Different-Phenotype (%) [1]: 4.56% and 4%
- Population Apoptotic (%) [2]: 55.1% and 50.79%
- Population Fragmented Nuclei (%) [2]: 2% and 2.9%
- Population Healthy Nuclei (%) [2]: 65.33% and 51.45%
- Population Hoechst High Intensity Objects (%) [2]: 0%
- Population Membrane Permeable-Phenotype (%) [2]: 69.39% and 39.44%
- Population Mitochondria Different-Phenotype (%) [2]: 30.61% and 87.32%
- Population Mitotic Cells (%) [2]: 44.9% and 49.21%
- Population Normal (%) [2]: 100%
- Population Pyknosed Nuclei (%) [2]: 32.67% and 45.65%
- Population Tubulin-Different-Phenotype (%) [2]: 98.47% and 95.77%
- Total Cell Count [2]: 300 and 138
- Population Apoptotic (%) [3]: 71.76% and 90.91%
- Population Fragmented Nuclei (%) [3]: 4.78% and 1.14%
- Population Healthy Nuclei (%) [3]: 65.38% and 61.36%
- Population Hoechst High Intensity Objects (%) [3]: 0%
- Population Membrane Permeable-Phenotype (%) [3]: 4.18% and 5.56%
- Population Normal (%) [3]: 100%
- Population Pyknosed Nuclei (%) [3]: 29.84% and 37.5%
- Population Tubulin-Different-Phenotype (%) [3]: 4.88% and 3.7%
- Population Apoptotic (%) [4]: 65.59% and 62.96%
- Population Fragmented Nuclei (%) [4]: 2.48% and 4.41%
- Population Healthy Nuclei (%) [4]: 64.54% and 55.88%
- Population Hoechst High Intensity Objects (%) [4]: 0%
- Population Membrane Permeable-Phenotype (%) [4]: 34.07% and 32.89%
- Population Mitochondria Different-Phenotype (%) [4]: 52.75% and 88.16%
- Population Mitotic Cells (%) [4]: 34.41% and 37.04%
- Population Normal (%) [4]: 100%
- Population Pyknosed Nuclei (%) [4]: 32.98% and 39.71%
- Population Tubulin-Different-Phenotype (%) [4]: 95.6% and 81.58%
- Total Cell Count [4]: 282 and 136
- Population Apoptotic (%) [5]: 77.39% and 79.17%
- Population Fragmented Nuclei (%) [5]: 3.97% and 6.03%
- Population Healthy Nuclei (%) [5]: 79.75% and 73.28%
- Population Hoechst High Intensity Objects (%) [5]: 0%
- Population Membrane Permeable-Phenotype (%) [5]: 5.15% and 10.59%
- Population Mitotic Cells (%) [5]: 22.61% and 20.83%
- Population Normal (%) [5]: 100%
- Population Pyknosed Nuclei (%) [5]: 16.29% and 20.69%
- Population Tubulin-Different-Phenotype (%) [5]: 5.51% and 4.71%
- Population Apoptotic (%) [6]: 78.7% and 70%
- Population Fragmented Nuclei (%) [6]: 3.93% and 4.11%
- Population Healthy Nuclei (%) [6]: 63.44% and 54.79%
- Population Hoechst High Intensity Objects (%) [6]: 0%
- Population Membrane Permeable-Phenotype (%) [6]: 29.05% and 32.5%
- Population Mitochondria Different-Phenotype (%) [6]: 43.33% and 62.5%
- Population Mitotic Cells (%) [6]: 21.3% and 30%
- Population Normal (%) [6]: 100%
- Population Pyknosed Nuclei (%) [6]: 32.63% and 41.1%
- Population Tubulin-Different-Phenotype (%) [6]: 92.38% and 80%
- Total Cell Count [6]: 331 and 146

Compound: CNc1nc(NCc2ncccn2)c2c(-c3ccc4ncccc4c3)c[nH]c2n1
- Population Apoptotic (%) [1]: 34.88% and 46.15%
- Population Fragmented Nuclei (%) [1]: 1.68% and 0.68%
- Population Healthy Nuclei (%) [1]: 88.01% and 90.48%
- Population Hoechst High Intensity Objects (%) [1]: 0%
- Population Membrane Permeable-Phenotype (%) [1]: 1.36% and 3.01%
- Population Mitochondria Different-Phenotype (%) [1]: 0% and 4.51%
- Population Mitotic Cells (%) [1]: 65.12% and 53.85%
- Population Normal (%) [1]: 100%
- Population Pyknosed Nuclei (%) [1]: 10.31% and 8.84%
- Population Tubulin-Different-Phenotype (%) [1]: 0.82% and 0.75%
- Total Cell Count [1]: 417 and 147
- Population Apoptotic (%) [2]: 30.95% and 40%
- Population Fragmented Nuclei (%) [2]: 0.88% and 3.14%
- Population Healthy Nuclei (%) [2]: 86.76% and 84.28%
- Population Hoechst High Intensity Objects (%) [2]: 0%
- Population Membrane Permeable-Phenotype (%) [2]: 6.44% and 8.21%
- Population Mitotic Cells (%) [2]: 69.05% and 60%
- Population Normal (%) [2]: 100%
- Population Pyknosed Nuclei (%) [2]: 12.35% and 12.58%
- Population Tubulin-Different-Phenotype (%) [2]: 6.78% and 4.48%
- Total Cell Count [2]: 340 and 159
- Population Apoptotic (%) [3]: 48.89% and 42.86%
- Population Fragmented Nuclei (%) [3]: 2.09% and 2.01%
- Population Healthy Nuclei (%) [3]: 90.09% and 83.92%
- Population Hoechst High Intensity Objects (%) [3]: 0%
- Population Membrane Permeable-Phenotype (%) [3]: 0.58% and 1.2%
- Population Mitochondria Different-Phenotype (%) [3]: 0.19% and 6.59%
- Population Mitotic Cells (%) [3]: 51.11% and 57.14%
- Population Normal (%) [3]: 100%
- Population Pyknosed Nuclei (%) [3]: 7.83% and 14.07%
- Population Tubulin-Different-Phenotype (%) [3]: 0.58% and 0.6%
- Total Cell Count [3]: 575 and 199
- Population Apoptotic (%) [4]: 29.41% and 43.75%
- Population Fragmented Nuclei (%) [4]: 2.37% and 4.04%
- Population Healthy Nuclei (%) [4]: 89.57% and 87.88%
- Population Hoechst High Intensity Objects (%) [4]: 0%
- Population Membrane Permeable-Phenotype (%) [4]: 1.59% and 2.3%
- Population Mitotic Cells (%) [4]: 70.59% and 56.25%
- Population Normal (%) [4]: 100%
- Population Pyknosed Nuclei (%) [4]: 8.06% and 8.08%
- Population Tubulin-Different-Phenotype (%) [4]: 2.12% and 1.15%
- Total Cell Count [4]: 422 and 198
- Population Apoptotic (%) [5]: 45% and 54.29%
- Population Fragmented Nuclei (%) [5]: 3.04% and 1.19%
- Population Healthy Nuclei (%) [5]: 87.45% and 88.36%
- Population Hoechst High Intensity Objects (%) [5]: 0%
- Population Membrane Permeable-Phenotype (%) [5]: 1.2% and 1.35%
- Population Mitochondria Different-Phenotype (%) [5]: 0.11% and 4.39%
- Population Mitotic Cells (%) [5]: 55% and 45.71%
- Population Normal (%) [5]: 100%
- Population Pyknosed Nuclei (%) [5]: 9.51% and 10.45%
- Population Tubulin-Different-Phenotype (%) [5]: 1.41% and 0.68%
- Population Apoptotic (%) [6]: 55.56% and 56%
- Population Fragmented Nuclei (%) [6]: 1.27% and 3.63%
- Population Healthy Nuclei (%) [6]: 89.84% and 88.12%
- Population Hoechst High Intensity Objects (%) [6]: 0%
- Population Membrane Permeable-Phenotype (%) [6]: 0.94% and 1.87%
- Population Mitochondria Different-Phenotype (%) [6]: 0.78% and 7.87%
- Population Mitotic Cells (%) [6]: 44.44% and 44%
- Population Normal (%) [6]: 100%
- Population Pyknosed Nuclei (%) [6]: 8.89% and 8.25%
- Population Tubulin-Different-Phenotype (%) [6]: 1.88% and 1.5%
- Total Cell Count [6]: 709 and 303
